Assay [1] relates to Aspergillus fumigatus. Nature of the assay: In vitro antifungal activity against Aspergillus fumigatus. It is filed as functional. An outline of the steps: (§1)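 Fungal growth-inhibition screen (Godefroi method) against dermatophytes, yeasts, moulds and other fungi. The value is the lowest concentration (µg/mL) giving total inhibition of growth, tested up to 100 µg/mL.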
Assay [2] has as its system Candida albicans. As to the kind of experiment: In vitro antifungal activity against Candida albicans. It is filed as functional. Put shortly: as §1
Assay [3] concerns Candida tropicalis. Nature of the assay: In vitro antifungal activity against Candida tropicalis. It is filed as functional. Put shortly: as §1
Assay [4] concerns Cryptococcus neoformans. As to the kind of experiment: In vitro antifungal activity against Cryptococcus neoformans. The class given is functional. Put shortly:
as §1

The subject of assay [5] is Microsporum canis. As to the kind of experiment: In vitro antifungal activity against Microsporum canis. It is filed as functional. Put shortly:
as §1

Assay [6] is described as follows: In vitro antifungal activity against Mucor sp. The class given is functional. Put shortly: as §1
Assay [7] concerns Phialophora verrucosa. As to the kind of experiment: In vitro antifungal activity against Phialophora verrucosa. The class given is functional. An outline of the steps: as §1
Assay [8] relates to Saprolegnia. As to the kind of experiment: In vitro antifungal activity against Saprolegnia sp. The class given is functional. Put shortly: as §1
For assay [9], the system named is Sporothrix schenckii. As to the kind of experiment: In vitro antifungal activity against Sporothrix schenck ii. It is filed as functional. An outline of the steps:
as §1

In assay [10] the test system is Trichophyton benhamiae. As to the kind of experiment: In vitro antifungal activity against Trichophyton mentagrophytes. It is filed as functional, Arthroderma benhamiae. Put shortly:
as §1

The subject of assay [11] is Trichophyton rubrum. As to the kind of experiment: In vitro antifungal activity against Trichophyton rubrum. It is filed as functional. An outline of the steps:
as §1

Assay [12] can be described thus: In vivo activity against microsporosis guinea pig, measured as the ratio of animals cured/animals infected (C/I) at dose 2.5 mg/kg; C/I = 0/2. It is filed as functional.
Assay [13] is described as follows: In vivo activity against microsporosis guinea pig, measured as the ratio of animals cured/animals infected (C/I) at dose 10 mg/kg; C/I = 0/2. It is filed as functional.
Assay [14] can be described thus: In vivo activity against vaginal candidoses in rats, measured as the ratio of animals cured/animals infected (C/I) at dose 2.5 mg/kg; C/I = 1/2. The class given is functional.
Assay [15] in a line: In vivo activity against vaginal candidoses in rats, measured as the ratio of animals cured/animals infected (C/I) at dose 2.5 mg/kg; C/I = 0/2. The class given is functional.
Assay [16] can be described thus: In vivo activity against microsporosis guinea pig, measured as the ratio of animals cured/animals infected (C/I) at dose 10 mg/kg; C/I = 2/2. The class given is functional.

Regarding `CCc1nnc(O)n1-c1ccc(N2CCN(c3ccc(OC[C@@H]4COC(Cn5ccnc5)(c5ccc(Cl)cc5Cl)O4)cc3)CC2)cc1` (stereo partly specified), the Inhibition in assay [1] is >100 µg/mL; in assay [2], 100 µg/mL; in [3], 100 µg/mL; in [4], >100 µg/mL; in [5], >100 µg/mL; in assay [6], >100 µg/mL. In addition, the Inhibition in assay [7], in assay [8], in assay [9], in [10] and in assay [11] was >100 µg/mL each time. The C/I ratio in assay [12] came out at 0.

As to `CC(C)Cn1ncn(-c2ccc(N3CCN(c4ccc(OC[C@@H]5COC(Cn6ccnc6)(c6ccc(Cl)cc6Cl)O5)cc4)CC3)cc2)c1=O` (stereo partly specified), the Inhibition was >100 µg/mL in assay [1]; 100 µg/mL in assay [2]; >100 µg/mL in assay [3]; >100 µg/mL in assay [4]; >100 µg/mL in assay [5]; > 100 µg/mL in assay [6]. The Inhibition was >100 µg/mL in assay [7]; >100 µg/mL in assay [8]; >100 µg/mL in [9]; 100 µg/mL in assay [10]; >100 µg/mL in assay [11]. In addition, the results for the C/I ratio in [13] and in assay [14] were 0 and 1, respectively.

Regarding `Cc1nnc(O)n1-c1ccc(N2CCN(c3ccc(OC[C@@H]4COC(Cn5cncn5)(c5ccc(Cl)cc5Cl)O4)cc3)CC2)cc1` (stereo partly specified), the Inhibition was >100 µg/mL in [1]; >100 µg/mL in assay [2]; 1 µg/mL in assay [3]; 100 µg/mL in assay [4]; >100 µg/mL in assay [5]; >100 µg/mL in assay [6]. Moreover, the Inhibition was 100 µg/mL in assay [7]; >100 µg/mL in assay [8]; >100 µg/mL in assay [9]; 10 µg/mL in [10]; 100 µg/mL in assay [11]. Also, the C/I ratio in [13] is 0.

For `CCCn1nc(C)n(-c2ccc(N3CCN(c4ccc(OC[C@@H]5COC(Cn6ccnc6)(c6ccc(Cl)cc6Cl)O5)cc4)CC3)cc2)c1=O` (stereo partly specified), the Inhibition is >100 µg/mL in assay [1]; 100 µg/mL in assay [2]; 100 µg/mL in assay [3]; >100 µg/mL in assay [4]; >100 µg/mL in [5]; >100 µg/mL in assay [6]. The Inhibition in assay [7], in assay [8], in assay [9], in assay [10] and in assay [11] was >100 µg/mL throughout. Also, the C/I ratio in assay [15] is 0.

For `Cc1nn(C(C)C)c(=O)n1-c1ccc(N2CCN(c3ccc(OC[C@@H]4COC(Cn5cncn5)(c5ccc(Cl)cc5Cl)O4)cc3)CC2)cc1` (stereo partly specified), the Inhibition was >100 µg/mL in assay [1]; >100 µg/mL in [2]; 10 µg/mL in [3]; >100 µg/mL in assay [4]; >100 µg/mL in [5]; >100 µg/mL in [6]. For the same compound, the Inhibition in assay [7] was >100 µg/mL; in assay [8], >100 µg/mL; in assay [9] it was >100 µg/mL; in assay [10], 100 µg/mL; in [11], >100 µg/mL. Also, the values for the C/I ratio in assay [13] and in [14] were 0 and 1, respectively.

For `O=c1n(-c2ccc(N3CCN(c4ccc(OC[C@@H]5COC(Cn6cncn6)(c6ccc(Cl)cc6Cl)O5)cc4)CC3)cc2)cnn1C1CCCC1` (stereo partly specified), the Inhibition in assay [1], in [2], in assay [3], in assay [4], in [5] and in assay [6] was >100 µg/mL each time. The Inhibition in [7] was >100 µg/mL; in assay [8], >100 µg/mL; in assay [9], >100 µg/mL; in assay [10], 100 µg/mL; in [11], >100 µg/mL. For the same compound, the C/I ratio stood at 0 in [12], 2 in assay [16] and 1 in [14].

With `CCn1nc(C)n(-c2ccc(N3CCN(c4ccc(OC[C@@H]5COC(Cn6ccnc6)(c6ccc(Cl)cc6Cl)O5)cc4)CC3)cc2)c1=O` (stereo partly specified), the Inhibition in assay [1] was >100 µg/mL; in [2], >100 µg/mL; in [3], 100 µg/mL; in assay [4], >100 µg/mL; in [5] it was >100 µg/mL; in [6], >100 µg/mL. In addition, the Inhibition was >100 µg/mL in [7]; >100 µg/mL in [8]; >100 µg/mL in assay [9]; 100 µg/mL in assay [10]; >100 µg/mL in assay [11]. The C/I ratio in assay [12] and in assay [15] was 0 each time.

Regarding `Oc1nncn1-c1ccc(N2CCN(c3ccc(OC[C@@H]4COC(Cn5cncn5)(c5ccc(Cl)cc5Cl)O4)cc3)CC2)cc1` (stereo partly specified), the Inhibition in assay [1], in [2], in [3], in [4], in assay [5] and in assay [6] was >100 µg/mL each time. In addition, the Inhibition in assay [7], in assay [8], in assay [9], in assay [10] and in [11] was >100 µg/mL each time. Moreover, the C/I ratio in [13] was 0.

`Cc1nnc(O)n1-c1ccc(N2CCN(c3ccc(OC[C@@H]4COC(Cn5ccnc5)(c5ccc(Cl)cc5Cl)O4)cc3)CC2)cc1` (stereo partly specified): the Inhibition is >100 µg/mL in assay [1]; 100 µg/mL in [2]; 10 µg/mL in assay [3]; 100 µg/mL in assay [4]; >100 µg/mL in assay [5]; >100 µg/mL in [6]. Further, the Inhibition in assay [7] is >100 µg/mL; in assay [8], >100 µg/mL; in [9], >100 µg/mL; in assay [10], 10 µg/mL; in [11], 10 µg/mL. Also, the C/I ratio in assay [13] was found to be 0.

For the compound `Oc1nncn1-c1ccc(N2CCN(c3ccc(OC[C@@H]4COC(Cn5ccnc5)(c5ccc(Cl)cc5Cl)O4)cc3)CC2)cc1` (stereo partly specified), the Inhibition in [1] is >100 µg/mL; in assay [2] it was >100 µg/mL; in assay [3] it was 100 µg/mL; in assay [4], >100 µg/mL; in assay [5] it was >100 µg/mL; in [6], >100 µg/mL. Moreover, the Inhibition was >100 µg/mL in assay [7]; >100 µg/mL in assay [8]; >100 µg/mL in assay [9]; 100 µg/mL in assay [10]; >100 µg/mL in [11]. Further, the C/I ratio in [15] is given as 0.

As to `CCn1ncn(-c2ccc(N3CCN(c4ccc(OC[C@@H]5COC(Cn6ccnc6)(c6ccc(Cl)cc6Cl)O5)cc4)CC3)cc2)c1=O` (stereo partly specified), the Inhibition in [1] was >100 µg/mL; in [2] it was 100 µg/mL; in [3] it was 100 µg/mL; in assay [4], >100 µg/mL; in [5] it was >100 µg/mL; in [6], >100 µg/mL. Also, the Inhibition in assay [7] is >100 µg/mL; in assay [8], >100 µg/mL; in [9] it was >100 µg/mL; in [10], 100 µg/mL; in assay [11], 10 µg/mL. Moreover, the C/I ratio in assay [15] is 0.

On to `O=c1n(-c2ccc(N3CCN(c4ccc(OC[C@@H]5COC(Cn6cncn6)(c6ccc(Cl)cc6Cl)O5)cc4)CC3)cc2)cnn1CC1CC1` (stereo partly specified), for which the Inhibition in assay [1] is >100 µg/mL; in [2], 100 µg/mL; in [3] it was >100 µg/mL; in assay [4], >100 µg/mL; in [5], >100 µg/mL; in assay [6] it was >100 µg/mL. Besides, the Inhibition in assay [7] is 100 µg/mL; in assay [8], >100 µg/mL; in assay [9], >100 µg/mL; in assay [10], 10 µg/mL; in assay [11], 10 µg/mL. The results for the C/I ratio in assay [12], in assay [16] and in [14] were 0, 1 and 1, respectively.

Source of the values: ChEMBL document CHEMBL1122688, “Antimycotic azoles. 7. Synthesis and antifungal properties of a series of novel triazol-3-ones” (1984).
